Experimental findings from publication PMC6531791 (Molecular Metabolism, 2019) are described below.

What all share (assay type): in vivo, mouse
The test system of series [1] is SN DA neuron mitochondria. As to the kind of experiment: Electron microscopy analysis of mitochondrial morphology in SN DA neurons. The settings on record: for Mitochondrial average area in SN DA cells / Mitochondrial cytoplasmic coverage: WT mice; for Mitochondrial average area in SN DA cells: vehicle = 0.143 ± 0.004, n = 102–473 per group; for Mitochondrial cytoplasmic coverage: vehicle = 9.94% ± 1.1; for average mitochondrial area in SN DA cells / mitochondrial coverage of cytoplasmic area / mitochondrial units per cell: iCre-DAT MFN2KO animals; for average mitochondrial area in SN DA cells: untreated KO = 0.163 ± 0.005; for mitochondrial coverage of cytoplasmic area: untreated KO = 9.35% ± 0.56; for mitochondrial units per cell: untreated KO = 80 ± 12. An outline of the steps: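 Mice got test peptide (15 nmoles) or saline s.c. daily for 10 days, 15 min before dark onset. […] Perfusion: ice-cold saline, then 4% PFA/15% picric acid/0.1% glutaraldehyde in 0.1M PB. Sections were freeze-thawed and immunolabelled. Mitochondria required visible cristae and a double membrane. Coverage = summed mitochondrial area / (cell − nucleus area), %.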

The next series has as its system microglia in SN. As to the kind of experiment: Microglia immunostaining with IBA-1 antibody in SN. The settings on record: after MPTP exposure, with or without Dln101 pre-treatment. An outline of the steps: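 Sections were blocked in 5% normal goat serum, 1% BSA, 0.1% glycine and 0.1% L-lysine. Rabbit polyclonal anti-IBA-1 (1:3000) was applied overnight at 4 °C, then a biotinylated secondary with ABC/DAB or avidin-Alexa 488. TH was co-stained.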

A further series deals with SN DA neurons (TH+). As to the kind of experiment: In situ detection of ROS with dihydroethidium. The settings on record: following MPTP exposure, with or without Dln101 pre-treatment; n = 4–6 per group. An outline of the steps: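 Dihydroethidium, 200 μl of a 1 mg/ml stock in 1% DMSO, was injected into the tail vein. Mice were perfused 3 h later. Midbrain sections were co-immunostained for TH. DHE fluorescence intensity was quantified in TH+ cells, n = 4–6 per group.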

The nature of series [2]: Accelerating rotarod test, MPTP model. The settings on record: WT mice; MPTP after saline, ghrelin or Dln101 pre-treatment; vehicle = 88.9 ± 6.4; mean ± SEM, n = 5–11 per group. In general terms: Falling from the rotarod earlier than controls is read as motor impairment.
The mark [3] stands for this setting: 1 day after MPTP (15 mg/kg), alone or after Dln101 pre-treatment.

Consider `CN1CC=C(c2ccccc2)CC1` [MPTP, 1-methyl-4-phenyl-1,2,5,6 tetrahydropyridine], for which, in series [1] (4 h after MPTP (15 mg/kg)), the “Mitochondrial average area in SN DA cells” value was determined as 0.112 ± 0.006 μm^2 and the Mitochondrial cytoplasmic coverage is reported as 8.66% ± 0.68. Moreover, in series [1] (setting [3]), the “Mitochondrial average area in SN DA cells” value was determined as 0.176 ± 0.006 μm^2 and the Mitochondrial cytoplasmic coverage is on record as 6.144% ± 0.51. The “average mitochondrial area in SN DA cells” value in series [1] (4h after MPTP, n = 421–1456) came out at 0.179 ± 0.004. Also, in series [1] (4h after MPTP), the “mitochondrial coverage of cytoplasmic area” value amounted to 10.22 ± 0.69% and the “mitochondrial units per cell” value worked out at 52 ± 6. For the same compound, in series [1] (3days after MPTP), the “average mitochondrial area in SN DA cells” value turned out to be 0.287 ± 0.006, the “mitochondrial coverage of cytoplasmic area” value was 23.32 ± 4.21% and the “mitochondrial units per cell” value is given as 29 ± 3. Besides, the “microglial morphology / activation in SN (IBA1 immunostaining)” value in the series with microglia in SN is “microglial activation”. In addition, the “increase in ROS production in SN DA neurons (DHE fluorescence)” value with SN DA neurons (TH+) came out at 7.46 fold. In addition, the “Latency to fall from the rotarod” value in series [2] is 51.0 ± 5.0 s.
